In data set [1] the test system is CL1-0. The data set can be described thus: Antiproliferative activity against human CL1-0 cells assessed as reduction in cell viability after 72 hrs by MTS assay. The data set is classed as functional, cell-based. The settings on record: CL1-0, 72 h. In a few lines: (§1)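 Cells plated at 2000/well, cultured overnight, then exposed to a range of compound concentrations for 72 h. MTS reagent added for 1–4 h at 37 °C and absorbance read at 490 nm. Cultured in RPMI 1640 or DMEM with 10% heat-inactivated FBS under 5% CO2. Data are the mean of three determinations.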

The next data set concerns the target Tubulin (Sus scrofa) (UniProt P02554+P02550). The experiment in a line: Inhibition of porcine tubulin polymerization assessed as inhibition of formation of microtubule asters in centrosome after 8 mins immunofluorescence assay. The data set is classed as protein assay. In a few lines: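 Purified centrosomes incubated with compound, then with porcine tubulin in 80 mM PIPES, 1 mM MgCl2, 1 mM EGTA, 1 mM GTP, pH 6.8 for 8 min at 37 °C. Asters fixed in 1% glutaraldehyde and stained for α-tubulin. Fiber length measured on 20 asters per group; mean ± SD.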

The subject of data set [2] is CL1-0. The data set can be described thus: Induction of morphological changes in human CL1-0 cells assessed as disruption of mitotic spindle arrangement at 20 nM after 6 hrs by DAPI staining based confocal microscopic analysis. The class given is functional, cell-based. In a few lines:
(§2)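 Cells exposed for 6 h, fixed in 3.7% paraformaldehyde, permeabilized with 0.1% Triton X-100. Stained with anti-α-tubulin (1:1000) overnight at 4 °C, FITC secondary 1 h at 37 °C, nuclei counterstained with DAPI. Imaged by confocal laser scanning microscopy.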

Data set [3] concerns the target T1, Tubulin (Homo sapiens) (UniProt P68371+Q9H4B7+P0DPH7+P68366+Q13509+Q71U36+P04350+Q3ZCM7+P07437+P68363+Q9BQE3+Q6PEY2+Q13885+Q9BVA1+Q9BUF5). The data set can be described thus: Inhibition of microtubule polymerization in human NCI-H1975 cells at 40 nM after 1 hr followed by exposure to cold and measured at 5 to 60 mins immunofluorescence based assay. The data set is classed as cell-based. In a few lines: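 H1975 cells pretreated with 40 nM for 1 h, held cold for 30 min, then returned to 37 °C for varying times. Fixed and stained for α-tubulin by immunofluorescence with DAPI counterstain, then imaged by confocal microscopy.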

Data set [4] concerns the target T1, Tubulin (Homo sapiens). The data set can be described thus: Induction of microtubule depolymerization in human CL1-0 cells at 20 nM after 6 hrs by DAPI staining based DAPI staining based confocal microscopic analysis. The class given is cell-based. In a few lines:
as §2

For data set [5], the target named is T1, Tubulin (Homo sapiens). The experiment in a line: Induction of microtubule depolymerization in human NCI-H1975 cells at 40 nM after 6 hrs by DAPI staining based DAPI staining based confocal microscopic analysis. The data set is classed as cell-based. The essentials:
as §2

The test system of data set [6] is NCI-H1975. The data set can be described thus: Cell cycle arrest in human NCI-H1975 cells assessed as increase in cell population at G2/M phase after 24 hrs by propidium iodide-staining based flow cytometry. The data set is classed as functional. In a few lines:
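Cells treated for 24 h, then trypsinized and fixed overnight in ice-cold 70% ethanol. Stained for 30 min with propidium iodide (10 µg/mL) plus RNase (20 µg/mL), and DNA content measured by flow cytometry. Mean ± SD.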

For data set [7], the system named is CL1-0. The data set can be described thus: Induction of apoptosis in human CL1-0 cells assessed as caspase 8 activation at 20 to 40 nM after 24 hrs by immunoblotting analysis. The class given is functional, cell-based.
The test system of data set [8] is NCI-H1975. The experiment in a line: Induction of cell cycle arrest in human NCI-H1975 cells assessed as accumulation at mitotic phase after 24 hrs by high content imaging analysis. The data set is classed as functional, cell-based. In a few lines:
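Cells exposed for 24 h, stained for phospho-histone H3 (S10), and imaged by high-content imaging. Mitotic index taken as the fraction of p-HH3-positive cells. Mean ± SD.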

Data set [9] deals with NCI-H1975. The experiment in a line: Induction of mitotic arrest in human NCI-H1975 cells assessed as increase in cyclin B1 expression at 40 to 80 nM after 24 hrs by immunoblotting analysis. The class given is functional, cell-based.
Data set [10] concerns NCI-H1975. The experiment in a line: Induction of apoptosis in human NCI-H1975 cells assessed as PARP cleavage at 40 nM by immunoblotting analysis. The class given is functional, cell-based. The settings on record: TDE = time-dependent effect.
The test system of the next data set is SAS. The data set can be described thus: Antiproliferative activity against human SAS cells assessed as reduction in cell viability after 72 hrs by MTS assay. The data set is classed as functional, cell-based. In a few lines:
as §1

Data set [11] deals with NCI-H1975. The data set can be described thus: Antiproliferative activity against human NCI-H1975 cells assessed as reduction in colony formation after 14 days by crystal violet staining based assay. The class given is functional, cell-based. The essentials:
(§3)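 Seeded at 1000 cells/well, cultured overnight, then treated with 12.5–200 nM for 14 days. Colonies fixed in 3.7% paraformaldehyde, stained with 0.04% crystal violet and dissolved in DMSO, then absorbance read at 590 nm. Mean ± SD.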

A further data set has as its system SK-OV-3. The data set can be described thus: Antiproliferative activity against human SKOV3 cells assessed as reduction in cell viability after 72 hrs by MTS assay. The settings on record: SK-OV-3, 72 h. The data set is classed as functional, cell-based. In a few lines: as §1
Another data set relates to IGROV-1. The data set can be described thus: Antiproliferative activity against human IGROV1 cells assessed as reduction in cell viability after 72 hrs by MTS assay. The settings on record: IGROV-1, 72 h. The data set is classed as functional, cell-based. In a few lines: as §1
Data set [12] relates to CL1-0. The data set can be described thus: Induction of mitotic arrest in human CL1-0 cells assessed as cyclin A expression at 20 to 40 nM after 24 hrs by immunoblotting analysis. The data set is classed as functional, cell-based.
Data set [13] deals with CL1-0. The experiment in a line: Antiproliferative activity against human CL1-0 cells assessed as reduction in colony formation after 14 days by crystal violet staining based assay. The data set is classed as functional, cell-based. In a few lines: as §3
Data set [14] has as its system NCI-H1975. The experiment in a line: Induction of apoptosis in human NCI-H1975 cells assessed as increase in cyclin B1 expression at 25 to 50 nM after 24 hrs by immunoblotting analysis. The class given is functional, cell-based.
The test system of data set [15] is NCI-H1975. The data set can be described thus: Antitumour activity against human NCI-H1975 cells xenografted in Balb/c mouse assessed as tumour size at 8 mg/kg, ip administered three times per week and measured on day 21 (reference value: 2153 +/- 126.3 mm3). The class given is functional. In a few lines:
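H1975 tumours grown in the right flank of 6-week-old BALB/c nude mice. DMSO vehicle or 4 or 8 mg/kg compound in DMSO given ip three times weekly. Tumour volume calculated as 0.5W²L before each dose and compared on day 21.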

Data set [16] is filed under the species Homo sapiens. The experiment in a line: Induction of morphological changes in human KBtax cells assessed as disruption of mitotic spindle arrangement at 30 nM after 6 hrs by DAPI staining based confocal microscopic analysis. The class given is functional, cell-based. The essentials: as §2
The species named for data set [17] is Homo sapiens. The data set can be described thus: Induction of mitotic arrest in human KBtax cells assessed as increase in cyclin-B1 expression at 30 to 60 nM after 24 hrs by immunoblotting analysis. The data set is classed as functional, cell-based.
The subject of data set [18] is NCI-H1975. The data set can be described thus: Induction of apoptosis in human NCI-H1975 cells assessed as increase in p-HH3 expression at 25 to 50 nM after 24 hrs by immunoblotting analysis. The class given is functional, cell-based.
A further data set concerns MDA-MB-231. The data set can be described thus: Antitumour activity against human MDA-MB-231 cells xenografted in Balb/c mouse assessed as tumour size at 4 mg/kg, ip administered three times per week and measured on day 35 (reference value: 218 +/- 20.9 mm3). The data set is classed as functional. The essentials: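 MDA-MB-231 tumours established in the right flank of 6-week-old BALB/c nude mice. Compound dissolved in DMSO was given ip three times weekly, with a DMSO vehicle group. Tumour volume calculated as 0.5W²L, measured before each dose and compared on day 35.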

Data set [19] is described as follows: Toxicity in Balb/c mouse xenografted with human MDA-MB-231 cells assessed as effect on body mass at 4 to 8 mg/kg, ip administered 3 times per week for 35 days. The data set is classed as organism-based. The settings on record: in vivo, 840 h. The essentials: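 MDA-MB-231 tumors established in right flank of 6-week-old BALB/c nude mice; once established, 4 or 8 mg/kg compound in DMSO, or DMSO vehicle, injected intraperitoneally three times weekly. Body mass measured before each injection.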

Structures are written as SMILES. The source made the active and inactive calls. The calls are words filed in the database; no cut-off is given here.

Tubulin (Sus scrofa), sequence (P02550 whole entry, looked up): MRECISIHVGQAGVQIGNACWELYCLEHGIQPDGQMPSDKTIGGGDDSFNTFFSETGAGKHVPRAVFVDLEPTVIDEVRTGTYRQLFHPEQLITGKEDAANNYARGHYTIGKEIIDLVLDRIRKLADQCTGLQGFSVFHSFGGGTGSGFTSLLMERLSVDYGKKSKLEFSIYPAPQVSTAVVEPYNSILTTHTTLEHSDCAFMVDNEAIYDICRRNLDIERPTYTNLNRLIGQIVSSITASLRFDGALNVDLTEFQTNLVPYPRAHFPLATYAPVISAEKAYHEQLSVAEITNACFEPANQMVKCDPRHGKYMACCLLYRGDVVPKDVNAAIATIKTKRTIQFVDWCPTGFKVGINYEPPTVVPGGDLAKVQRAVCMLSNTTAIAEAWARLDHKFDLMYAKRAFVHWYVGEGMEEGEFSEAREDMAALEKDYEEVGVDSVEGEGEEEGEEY
Tubulin (Sus scrofa), sequence (P02554 whole entry, looked up): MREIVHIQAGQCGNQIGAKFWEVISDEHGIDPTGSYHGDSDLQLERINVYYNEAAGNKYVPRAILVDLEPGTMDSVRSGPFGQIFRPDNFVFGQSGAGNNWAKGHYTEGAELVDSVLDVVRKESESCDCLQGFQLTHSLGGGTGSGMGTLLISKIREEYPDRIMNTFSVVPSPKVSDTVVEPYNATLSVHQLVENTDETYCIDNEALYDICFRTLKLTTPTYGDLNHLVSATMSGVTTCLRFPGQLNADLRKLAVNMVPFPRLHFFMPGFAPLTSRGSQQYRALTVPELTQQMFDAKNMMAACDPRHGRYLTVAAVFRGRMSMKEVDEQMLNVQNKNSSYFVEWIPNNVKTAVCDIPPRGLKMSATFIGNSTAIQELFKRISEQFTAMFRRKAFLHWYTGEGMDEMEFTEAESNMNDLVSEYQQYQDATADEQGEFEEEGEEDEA

Turning to `CCOC(=O)c1ccc2nc(-c3ccccc3)cc(O)c2c1`, the IC50 in the data set with CL1-0 [1] is 16 nM; with SAS, 78 nM; with SK-OV-3 it was 50 nM; in the data set on IGROV-1 it was 84 nM. In addition, at Tubulin (Sus scrofa), the inhibition result is “Active”. For the same compound, the outcome in the data set on CL1-0 [2], on Tubulin (Homo sapiens) [3], on Tubulin (Homo sapiens) [4], at Tubulin (Homo sapiens) [5], with NCI-H1975 [9] and with NCI-H1975 [11] was Active. For the same compound, in the data set on CL1-0 [13], the result was Active. Also, the Activity result with NCI-H1975 [6] is “Dose-dependent effect”; in the data set on NCI-H1975 [8], “Dose-dependent effect”; in the data set on NCI-H1975 [10] it was “Tde”. In addition, the outcome with CL1-0 [7] and in the data set with CL1-0 [12] was inactive.

Turning to `CCOC(=O)c1ccc2[nH]c(-c3cccc(F)c3)cc(=O)c2c1`, the result in the data set on NCI-H1975 [14], in the data set filed under Homo sapiens [16], in the data set filed under Homo sapiens [17] and in the data set on NCI-H1975 [18] was Active. For the same compound, the Activity with NCI-H1975 [15] was 972.5 mm3; in the data set on MDA-MB-231 it was 105 mm3; in data set [19], “Non-Toxic”.
